pKi: −log10 of the molar value.
experiment: Binding affinity to blood-brain barrier choline transporter in rat brain assessed as inhibition of [3H]choline uptake; format: tissue-based
Outline: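 In situ rat brain perfusion (Allen and Smith modification); inhibition of [3H]choline uptake into brain measured. Ki taken as analogue concentration inhibiting 50% of [3H]-choline uptake, calculated from a single inhibitor concentration. Ki values compared by ANOVA with Bonferroni's multiple comparisons test.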

Structure (SMILES) | pKi
c1ccc2c[n+](CCCCCCCCCCCC[n+]3ccc4ccccc4c3)ccc2c1 | 4.66
c1ccc2c[n+](CCCCCCCCCC[n+]3ccc4ccccc4c3)ccc2c1 | 5.02
CCCCCCCC[n+]1cccc([C@@H]2CCCN2C)c1 | 4.31
c1ccc2c[n+](CCCCCC[n+]3ccc4ccccc4c3)ccc2c1 | 4.54
C1#Cc2ccc[n+](c2)CCCCCCCC[n+]2cccc(c2)C#CCCCCCC1 | 6.10
C1#Cc2ccc[n+](c2)CCCCCCCCC[n+]2cccc(c2)C#CCCCCCC1 | 4.47
C1#Cc2ccc[n+](c2)CCCC[n+]2cccc(c2)C#CCCCCCC1 | 4.82
C1#Cc2ccc[n+](c2)CCCCCCC[n+]2cccc(c2)C#CCCCCCC1 | 5.85
Cc1ccc[n+](CCCCCCCCCCCC[n+]2cccc(C)c2)c1 | 4.44
C[N+](C)(C)CCO [CHOLINE] | 4.39
